From ChEMBL document CHEMBL5058577, “EUbOPEN Chemogenomics Library 2 (Multiplex)” (2022)

System: Fibroblast
Assay: Multiplex assay against human fibroblast
Type: toxicity, cell-based
In short: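 Imaging took place on a CQ1 microscope at 37°C and 5% CO2 once compound had been added to live cells stained at seeding with Hoechst33342, BioTracker Green Microtubule Cytoskeleton Dye, MitoTracker Red and Annexin V Alexa Fluor 680. CellPathfinder machine-learning gating classed cells as Hoechst high-intensity objects or normal cells, classed normal cells as having healthy, pyknosed or fragmented nuclei, and classed pyknosed cells as mitotic or apoptotic. Tubulin, mitochondrial-mass and membrane-permeability phenotypes are per cents of the healthy-nucleus cells.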

[1] = 12 h, 1 µM, compound concentration 1 uM, replicate 1
[2] = 12 h, 1 µM, compound concentration 1 uM, replicate 2
[3] = 12 h, 10 µM, compound concentration 10 uM, replicate 1
[4] = 12 h, 10 µM, compound concentration 10 uM, replicate 2
[5] = 24 h, 1 µM, compound concentration 1 uM, replicate 1
[6] = 24 h, 1 µM, compound concentration 1 uM, replicate 2
[7] = 24 h, 10 µM, compound concentration 10 uM, replicate 1
[8] = 24 h, 10 µM, compound concentration 10 uM, replicate 2
[9] = 48 h, 1 µM, compound concentration 1 uM, replicate 1
[10] = 48 h, 1 µM, compound concentration 1 uM, replicate 2
[11] = 48 h, 10 µM, compound concentration 10 uM, replicate 1
[12] = 48 h, 10 µM, compound concentration 10 uM, replicate 2

Question: What does the source list for `Cl.N=C(N)NC(=O)Cc1c(Cl)cccc1Cl` [GUANFACINE HYDROCHLORIDE]?
Answer: Population Apoptotic (%) [1]: 44%; Population Fragmented Nuclei (%) [1]: 20%; Population Healthy Nuclei (%) [1]: 62%; Population Hoechst High Intensity Objects (%) [1]: 2%; Population Membrane Permeable-Phenotype (%) [1]: 0%; Population Mitochondria Different-Phenotype (%) [1]: 4%; Population Mitotic Cells (%) [1]: 55%; Population Normal (%) [1]: 97%; Population Pyknosed Nuclei (%) [1]: 16%; Population Tubulin-Different-Phenotype (%) [1]: 32%; Total Cell Count [1]: 167; Population Apoptotic (%) [2]: 28%; Population Fragmented Nuclei (%) [2]: 23%; Population Healthy Nuclei (%) [2]: 45%; Population Membrane Permeable-Phenotype (%) [2]: 3%; Population Mitochondria Different-Phenotype (%) [2]: 7%; Population Mitotic Cells (%) [2]: 71%; Population Pyknosed Nuclei (%) [2]: 31%; Population Tubulin-Different-Phenotype (%) [2]: 46%; Total Cell Count [2]: 149; Population Apoptotic (%) [3]: 66%; Population Fragmented Nuclei (%) [3]: 16%; Population Healthy Nuclei (%) [3]: 68%; Population Hoechst High Intensity Objects (%) [3]: 0%; Population Membrane Permeable-Phenotype (%) [3]: 1%; Population Mitochondria Different-Phenotype (%) [3]: 5%; Population Mitotic Cells (%) [3]: 33%; Population Normal (%) [3]: 99%; Population Pyknosed Nuclei (%) [3]: 15%; Population Tubulin-Different-Phenotype (%) [3]: 24%; Total Cell Count [3]: 139; Population Apoptotic (%) [4]: 35%; Population Fragmented Nuclei (%) [4]: 22%; Population Healthy Nuclei (%) [4]: 47%; Population Hoechst High Intensity Objects (%) [4]: 10%; Population Membrane Permeable-Phenotype (%) [4]: 5%; Population Mitotic Cells (%) [4]: 64%; Population Normal (%) [4]: 89%; Population Pyknosed Nuclei (%) [4]: 29%; Population Tubulin-Different-Phenotype (%) [4]: 46%; Total Cell Count [4]: 127; Population Apoptotic (%) [5]: 58%; Population Fragmented Nuclei (%) [5]: 22%; Population Healthy Nuclei (%) [5]: 62%; Population Hoechst High Intensity Objects (%) [5]: 1%; Population Membrane Permeable-Phenotype (%) [5]: 0%; Population Mitochondria Different-Phenotype (%) [5]: 5%; Population Mitotic Cells (%) [5]: 41%; Population Normal (%) [5]: 98%; Population Pyknosed Nuclei (%) [5]: 14%; Population Tubulin-Different-Phenotype (%) [5]: 26%; Total Cell Count [5]: 169; Population Apoptotic (%) [6]: 45%; Population Fragmented Nuclei (%) [6]: 23%; Population Healthy Nuclei (%) [6]: 46%; Population Hoechst High Intensity Objects (%) [6]: 6%; Population Membrane Permeable-Phenotype (%) [6]: 12%; Population Mitochondria Different-Phenotype (%) [6]: 8%; Population Mitotic Cells (%) [6]: 54%; Population Normal (%) [6]: 93%; Population Pyknosed Nuclei (%) [6]: 30%; Population Tubulin-Different-Phenotype (%) [6]: 50%; Total Cell Count [6]: 130; Population Apoptotic (%) [7]: 63%; Population Fragmented Nuclei (%) [7]: 17%; Population Healthy Nuclei (%) [7]: 68%; Population Hoechst High Intensity Objects (%) [7]: 1%; Population Membrane Permeable-Phenotype (%) [7]: 0%; Population Mitochondria Different-Phenotype (%) [7]: 4%; Population Mitotic Cells (%) [7]: 36%; Population Normal (%) [7]: 98%; Population Pyknosed Nuclei (%) [7]: 14%; Population Tubulin-Different-Phenotype (%) [7]: 19%; Total Cell Count [7]: 137; Population Apoptotic (%) [8]: 25%; Population Fragmented Nuclei (%) [8]: 26%; Population Healthy Nuclei (%) [8]: 55%; Population Hoechst High Intensity Objects (%) [8]: 4%; Population Membrane Permeable-Phenotype (%) [8]: 13%; Population Mitochondria Different-Phenotype (%) [8]: 3%; Population Mitotic Cells (%) [8]: 75%; Population Normal (%) [8]: 95%; Population Pyknosed Nuclei (%) [8]: 18%; Population Tubulin-Different-Phenotype (%) [8]: 58%; Total Cell Count [8]: 114; Population Apoptotic (%) [9]: 61%; Population Fragmented Nuclei (%) [9]: 25%; Population Healthy Nuclei (%) [9]: 63%; Population Hoechst High Intensity Objects (%) [9]: 1%; Population Membrane Permeable-Phenotype (%) [9]: 0%; Population Mitochondria Different-Phenotype (%) [9]: 6%; Population Mitotic Cells (%) [9]: 38%; Population Normal (%) [9]: 98%; Population Pyknosed Nuclei (%) [9]: 11%; Population Tubulin-Different-Phenotype (%) [9]: 32%; Total Cell Count [9]: 162; Population Apoptotic (%) [10]: 50%; Population Fragmented Nuclei (%) [10]: 33%; Population Healthy Nuclei (%) [10]: 45%; Population Hoechst High Intensity Objects (%) [10]: 3%; Population Membrane Permeable-Phenotype (%) [10]: 4%; Population Mitochondria Different-Phenotype (%) [10]: 11%; Population Mitotic Cells (%) [10]: 50%; Population Normal (%) [10]: 96%; Population Pyknosed Nuclei (%) [10]: 21%; Population Tubulin-Different-Phenotype (%) [10]: 57%; Total Cell Count [10]: 145; Population Apoptotic (%) [11]: 66%; Population Fragmented Nuclei (%) [11]: 22%; Population Healthy Nuclei (%) [11]: 67%; Population Hoechst High Intensity Objects (%) [11]: 1%; Population Membrane Permeable-Phenotype (%) [11]: 1%; Population Mitochondria Different-Phenotype (%) [11]: 6%; Population Mitotic Cells (%) [11]: 33%; Population Normal (%) [11]: 98%; Population Pyknosed Nuclei (%) [11]: 10%; Population Tubulin-Different-Phenotype (%) [11]: 24%; Total Cell Count [11]: 142; Population Apoptotic (%) [12]: 45%; Population Fragmented Nuclei (%) [12]: 39%; Population Healthy Nuclei (%) [12]: 41%; Population Hoechst High Intensity Objects (%) [12]: 6%; Population Membrane Permeable-Phenotype (%) [12]: 8%; Population Mitochondria Different-Phenotype (%) [12]: 2%; Population Mitotic Cells (%) [12]: 54%; Population Normal (%) [12]: 93%; Population Pyknosed Nuclei (%) [12]: 19%; Population Tubulin-Different-Phenotype (%) [12]: 67%; Total Cell Count [12]: 120
